Assay results as given in ChEMBL document CHEMBL5257157, “Biological evaluation of novel amidino substituted coumarin-benzazole hybrids as promising therapeutic agents” (RSC Med Chem, 2023).
pEC50, pIC50: −log10 of the molar value.

Assays:
LN-229 = assay: Antiproliferative activity against human LN-229 cells assessed as inhibition of cell growth incubated for 72 hrs by CellTiter96 Aqueous One Solution cell proliferation assay; format: functional, cell-based; settings: LN-229, 72 h
CAPAN-1 = assay: Antiproliferative activity against human CAPAN-1 cells assessed as inhibition of cell growth incubated for 72 hrs by CellTiter96 Aqueous One Solution cell proliferation assay; format: functional, cell-based; settings: CAPAN-1, 72 h
HCT-116 = assay: Antiproliferative activity against human HCT-116 cells assessed as inhibition of cell growth incubated for 72 hrs by CellTiter96 Aqueous One Solution cell proliferation assay; format: functional, cell-based; settings: HCT-116, 72 h
NCI-H460 = assay: Antiproliferative activity against human NCI-H460 cells assessed as inhibition of cell growth incubated for 72 hrs by CellTiter96 Aqueous One Solution cell proliferation assay; format: functional, cell-based; settings: NCI-H460, 72 h
[1] = Antiproliferative activity against human DND41 cells assessed as inhibition of cell growth incubated for 72 hrs by CellTiter96 Aqueous One Solution cell proliferation assay; format: functional, cell-based; settings: DND41, 72 h
HL-60 = assay: Antiproliferative activity against human HL-60 cells assessed as inhibition of cell growth incubated for 72 hrs by CellTiter96 Aqueous One Solution cell proliferation assay; format: functional, cell-based; settings: HL-60, 72 h
K562 = assay: Antiproliferative activity against human K562 cells assessed as inhibition of cell growth incubated for 72 hrs by CellTiter96 Aqueous One Solution cell proliferation assay; format: functional, cell-based; settings: K562, 72 h
Z-138 = assay: Antiproliferative activity against human Z138 cells assessed as inhibition of cell growth incubated for 72 hrs by CellTiter96 Aqueous One Solution cell proliferation assay; format: functional, cell-based; settings: Z-138, 72 h
[2] = Cytotoxicity against human HEL 299 cells assessed as inhibition of cell growth incubated for 72 hrs by CellTiter96 Aqueous One Solution cell proliferation assay; format: toxicity, cell-based
Huh-7 = assay: Cytotoxicity against human Huh-7 cells assessed as inhibition of cell growth incubated for 72 hrs by CellTiter96 Aqueous One Solution cell proliferation assay; format: functional
[3] = Cytotoxicity against dog MDCK cells assessed as inhibition of cell growth incubated for 72 hrs by CellTiter96 Aqueous One Solution cell proliferation assay; format: toxicity, cell-based, Canis lupus familiaris
Human coronavirus 229E = assay: Antiviral activity against HCoV-229E infected in human HEL 299 cells assessed as inhibition of virus-induced cytopathogenic effect incubated for 3 to 7 days by MTS assay; format: functional, organism-based
Human coronavirus OC43 = assay: Antiviral activity against HCoV-OC43 infected in human HEL 299 cells assessed as inhibition of virus-induced cytopathogenic effect incubated for 3 to 7 days by MTS assay; format: functional, organism-based; settings: Betacoronavirus 1, HEL 299
[4] = Antiviral activity against HCoV-NL63 infected in human Huh-7 cells assessed as inhibition of virus-induced cytopathogenic effect incubated for 3 to 7 days by MTS assay; format: functional, cell-based; settings: Human coronavirus NL63, Huh-7
Influenza A virus [5] = assay: Antiviral activity against influenza virus H1N1 infected in dog MDCK cells assessed as inhibition of virus-induced cytopathogenic effect incubated for 3 to 7 days by MTS assay; format: functional, organism-based
Influenza A virus [6] = assay: Antiviral activity against influenza virus H3N2 infected in dog MDCK cells assessed as inhibition of virus-induced cytopathogenic effect incubated for 3 to 7 days by MTS assay; format: functional, organism-based
Influenza B virus = assay: Antiviral activity against influenza B virus infected in dog MDCK cells assessed as inhibition of virus-induced cytopathogenic effect incubated for 3 to 7 days by MTS assay; format: functional, organism-based
[7] = system: Respiratory syncytial virus; assay: Antiviral activity against RSV infected in human HEL 299 cells assessed as inhibition of virus-induced cytopathogenic effect incubated for 3 to 7 days by MTS assay; format: functional, organism-based
Human alphaherpesvirus 1 = assay: Antiviral activity against HSV-1 KOS infected in human HEL 299 cells assessed as inhibition of virus-induced cytopathogenic effect incubated for 3 to 7 days by MTS assay; format: functional, organism-based; settings: Human alphaherpesvirus 1, KOS
Yellow fever virus = assay: Antiviral activity against Yellow fever virus 17D infected in human Huh-7 cells assessed as inhibition of virus-induced cytopathogenic effect incubated for 3 to 7 days by MTS assay; format: functional, organism-based
Zika virus = assay: Antiviral activity against Zika virus Mr776 infected in human Huh-7 cells assessed as inhibition of virus-induced cytopathogenic effect incubated for 3 to 7 days by MTS assay; format: functional, organism-based; settings: Mr776, Huh-7
Sindbis virus = assay: Antiviral activity against Sindbis virus infected in human Huh-7 cells assessed as inhibition of virus-induced cytopathogenic effect incubated for 3 to 7 days by MTS assay; format: functional, organism-based
[8] = Antioxidant activity assessed as ABTS radical scavenging activity incubated for 5 mins by absorbance based microplate reader analysis; format: functional
In short: (§1)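 Pure compounds tested in three colorimetric antioxidant assays, each run alongside the reference BHT. […] ABTS: direct reaction with ABTS•+ radical cation, reported as IC50. DPPH: scavenging of the stable DPPH radical by proton or electron donation, reported as IC50. FRAP: reducing power, expressed as mmolFe2+/mmolC.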

[9] = Antioxidant activity assessed as DPPH radical scavenging activity incubated for 5 mins by absorbance based microplate reader analysis; format: functional; in short: as §1
[10] = Antioxidant activity assessed as reduction of Fe3+ complex to Fe2+ analogue by measuring mmolFe2+/mmolc by FRAP assay; format: functional; in short: as §1
[11] = Drug localization in nucleolus of human HEp-2 cells at 10 uM incubated for 3 hrs by confocal microscopy analysis; format: ADME, subcellular; settings: hep-2, 3 h
In short: (§2)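 Compound autofluorescence was imaged by fluorescence microscopy in Hep-2 cells (ATCC CCL-23). Cells were given 10 μM and incubated for 3 hours to allow cellular uptake before imaging. Localization to subcellular compartments was judged from the fluorescence pattern.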

[12] = Drug localization in nuclear membrane of human HEp-2 cells at 10 uM incubated for 3 hrs by confocal microscopy analysis; format: ADME, cell membranes; settings: hep-2, 3 h; in short: as §2
[13] = Cytotoxicity against human PBMC cells assessed as reduction in cell viability at 20 uM measured after 72 hrs by CellTiter96 Aqueous One Solution cell proliferation assay; format: toxicity, cell-based
In short: (§3)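 Normal peripheral blood mononuclear cells from healthy donors were exposed to compound for 72 hours, at concentrations up to a highest dose of 100 μM. Viability is given as a percentage of untreated PBMC control.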

[14] = Cytotoxicity against human PBMC cells assessed as reduction in cell viability at 0.006 to 4 uM measured after 72 hrs by CellTiter96 Aqueous One Solution cell proliferation assay; format: toxicity, cell-based; settings: dose 0.006-4 µM
[15] = Cytotoxicity against human PBMC cells assessed as reduction in cell viability measured after 72 hrs by CellTiter96 Aqueous One Solution cell proliferation assay; format: toxicity, cell-based; in short: as §3
[16] = Drug localization in cytoplasm of human HEp-2 cells at 10 uM incubated for 3 hrs by confocal microscopy analysis; format: ADME, subcellular; settings: hep-2, 3 h; in short: as §2

Row | Structure (SMILES) | pIC50 (LN-229) | pIC50 (CAPAN-1) | pIC50 (NCI-H460) | pIC50 [1] | pIC50 (HL-60) | pIC50 (K562) | pIC50 (Z-138) | CC50 at 72 h [2] [nM] | CC50 (Huh-7) [nM] | CC50 at 72 h [3] [nM] | pEC50 (Human coronavirus 229E) | pEC50 (Human coronavirus OC43) | pEC50 [4] | pEC50 (Influenza A virus [5]) | pEC50 (Influenza A virus [6]) | pEC50 (Influenza B virus) | pEC50 [7] | pEC50 (Human alphaherpesvirus 1) | pEC50 (Yellow fever virus) | pEC50 (Zika virus) | further results
1 | COC(=O)Nc1nc2cc(C(=O)c3cccs3)ccc2[nH]1 [NOCODAZOLE] | 7.00 | 6.89 | 6.60 | 6.33 | 7.00 | 7.15 | 6.51 | – | – | – | – | – | – | – | – | – | – | – | – | – | pIC50 (HCT-116): 6.89
2 | CCN(CC)c1ccc2cc(-c3nc4cc(C5=NCCN5)ccc4[nH]3)c(=O)oc2c1.Cl | 5.85 | 5.77 | 5.74 | 6.52 | 5.68 | 5.72 | 5.82 | 5100 | < 800 | < 800 | < 4.00 | < 4.00 | < 4.00 | < 4.00 | < 4.00 | < 4.00 | < 4.00 | < 4.00 | < 4.00 | < 4.00 | pEC50 (Sindbis virus): < 4.00; pIC50 [8]: 3.77; pIC50 [9]: 3.85; Activity [10]: 28.4 mmol/mmol; Drug uptake [11]: Active; Drug uptake [12]: Active; Activity [13]: 60%; Activity [14]: > 80%; IC50 at 72 h [15]: 1600 nM
3 | CCN(CC)c1ccc2cc(-c3nc4ccc(C5=NCCCN5)cc4s3)c(=O)oc2c1.Cl | 5.74 | 5.70 | < 4.00 | 5.89 | < 4.00 | < 4.00 | 5.82 | > 100000 | 1800 | 4200 | 4.48 | 4.54 | < 4.00 | < 4.00 | < 4.00 | < 4.00 | 4.36 | 4.59 | < 4.00 | < 4.00 | pEC50 (Sindbis virus): < 4.00; pIC50 [8]: 3.01; Activity [10]: 3.29 mmol/mmol; Drug uptake [11]: Active; Drug uptake [12]: Active; Drug uptake [16]: Active; Activity [14]: > 80%; IC50 at 72 h [15]: 1700 nM
